WT yeast gro inh = growth inhibition of WT yeast, mitochondrial fusion screen. actives 2.1% (n = 190,000). mitochondrial fusion phenotypic screen, WT strain. inhibition, % at 10 µM. AID 1362; in the data active means inhibition above about 58%; tested in S. cerevisiae
ABCG2 block = inhibitors of human ABCG2 transporter, ABCB1 counter-screen. Q9UNQ0. IgMXP3 cells, JC-1 efflux, flow cytometry. inhibition, % at 6.6 µM. actives 0.1% (n = 190,000). AID 1325;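 active means inhibition above 80%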;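 further: 0% = DMSO and 100% = nicardipine control wells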
Target sequence (Q9UNQ0 whole entry, looked up): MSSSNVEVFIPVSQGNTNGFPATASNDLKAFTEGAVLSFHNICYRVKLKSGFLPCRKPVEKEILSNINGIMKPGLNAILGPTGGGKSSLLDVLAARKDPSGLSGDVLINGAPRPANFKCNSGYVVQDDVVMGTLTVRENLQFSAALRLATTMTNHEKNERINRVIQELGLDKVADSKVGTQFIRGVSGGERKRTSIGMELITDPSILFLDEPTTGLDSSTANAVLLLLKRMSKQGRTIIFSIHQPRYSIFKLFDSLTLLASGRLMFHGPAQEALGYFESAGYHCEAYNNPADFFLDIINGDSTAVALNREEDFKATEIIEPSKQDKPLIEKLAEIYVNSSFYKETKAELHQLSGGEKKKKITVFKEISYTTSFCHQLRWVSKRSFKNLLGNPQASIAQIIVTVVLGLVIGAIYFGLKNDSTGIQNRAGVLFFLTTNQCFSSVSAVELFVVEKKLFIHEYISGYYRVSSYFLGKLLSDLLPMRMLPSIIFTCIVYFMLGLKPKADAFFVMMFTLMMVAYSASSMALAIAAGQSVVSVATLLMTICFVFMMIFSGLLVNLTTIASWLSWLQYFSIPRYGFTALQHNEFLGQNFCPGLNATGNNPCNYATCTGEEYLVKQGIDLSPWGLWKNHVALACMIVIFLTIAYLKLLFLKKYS
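material = IgMXP3 (ABCG2) plus far-red-tagged CCRF-Adr (ABCB1) cells | amount = 3 million cells/mL, equal mix of both lines | also added = JC-1 transporter substrate | dosing = one concentration, 6.6 µM final | schedule = 10 min at 25 °C | measured by = flow cytometric JC-1 green MFI at 530 nm | read-out basis = percent efflux inhibition, scaled nicardipine 100% to DMSO 0%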
RAM inhibit = blocks the yeast RAM network; S. cerevisiae dse1pr::URA3 reporter, 5-FOA growth OD615, 2 d; analog-sensitive cbk1-as2 kinase mutant strain; inhibition, % at 50 µM; actives 1.8% (n = 190,000); AID 868;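 active means inhibition above a set limit, 3 SD over mean compound inhibition, cut at about 8.4% in these data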;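 further: 0% = DMSO-only wells with no growth and 100% = 10 µM 1-NA-PP1 full growth; inhibition rescues growth on 5-FOA so higher OD means more RAM inhibition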
Lmaj promast = reduces viability of Leishmania major promastigotes; resazurin fluorescence viability; actives 9% (n = 200,000); AID 1063; inhibition, % at 10 µM; in the data active means inhibition above about 50%;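 further: promastigotes grown with compound for 44 hours at 28 °C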
ABCB1 inh = inhibitors of human ABCB1 transporter, ABCG2 counter-screen; P08183; CCRF-Adr cells, JC-1 efflux, flow cytometry; inhibition, % at 6.6 µM; actives 0.067% (n = 190,000); AID 1326; in the data active means inhibition above about 40%;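 further: 0% = vehicle and 100% = reference inhibitor; higher value means more JC-1 retained so stronger ABCB1 efflux block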
RAM 5-FOA = restores 5-FOA growth of efflux-deficient yeast | S. cerevisiae efflux-deficient reporter strain, 5-FOA growth OD615, 2 days | 1,200 tested, under 10 active | AID 1305 | max inhibition, % | shares compounds with RAM inhibit; call rule not given here;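 further: plate controls were vehicle for no effect and reference inhibitor for full effect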
Numbers without * were called inactive; nt = no result given. Most compounds without a hit are left out; they make up all but 12% or so of the library.

SMILES | WT yeast gro inh | ABCG2 block | RAM inhibit | Lmaj promast | ABCB1 inh | RAM 5-FOA
C#CCn1cc(C=C2C(=O)c3ccccc3C2=O)c2ccccc21 | 13.7 | -3.6 | -1.0 | 2.5 | 0.4 | nt
Cc1nc(SCc2ccc(OCCC(C)C)cc2)n[nH]1 | 73.2 | 0.3 | 0.0 | 7.8 | -0.4 | nt
COc1ccc(/C=C/C(=O)c2ccc(Cl)cc2)c(OC)c1 | 10.8 | 1.4 | 11.6* | 23.7 | 0.1 | 3.8
Cc1ccc(S(=O)(=O)Cn2nnnc2CN(Cc2ccco2)Cc2cccs2)cc1 | 36.6 | 27.7 | 11.8* | 26.4 | 3.5 | 1.8
CN(C)S(=O)(=O)c1cccc(NC(=S)N(CCC#N)Cc2cccnc2)c1 | 2.4 | -0.1 | 0.1 | -3.2 | 0.1 | nt
N=C1SCC(=O)N1c1ncc(Cc2cccc(Cl)c2)s1 | 61.8 | -1.4 | 2.3 | -13.4 | -0.2 | nt
Cc1cccc(Oc2cc(NC(=O)c3ccccc3)cc([N+](=O)[O-])c2)c1 | 26.5 | 11.1 | 13.1* | 5.1 | 1.0 | 2.3
CCOC(=O)c1sc(NC(=O)CCCn2nc([N+](=O)[O-])cc2C)c(C(=O)OCC)c1C | -30.1 | 12.5 | 12.8* | 8.9 | 27.2 | 1.5
CCN(CC)C(=O)C1CCCN(c2ccc([N+](=O)[O-])cc2/C=N/NC(=O)c2ccccc2)C1 (stereo not drawn) | 11.6 | 12.9 | 0.8 | 11.5 | 12.3 | nt
CCOCCCNC(=O)C(c1ccccc1)N(Cc1ccc2c(c1)OCO2)C(=O)c1ccccc1O (stereo not drawn) | 0.4 | -0.6 | 0.4 | -1.0 | 0.0 | nt
CCCCOc1ccc(/C=C2/Sc3ccccc3C2=O)cc1 | 40.5 | -0.7 | 16.6* | -5.9 | 0.1 | 5.1
CCOC(=O)/C(C#N)=C/c1cn(CCOc2ccc(OC)cc2)c2ccccc12 | 4.2 | 35.2 | 13.2* | 9.7 | 2.4 | 4.5
N#C/C(=C\c1ccc(-c2ccc(S(=O)(=O)N3CCOCC3)cc2)o1)C(=O)NC1CC1 | 14.3 | 6.9 | 13.0* | 10.8 | 0.6 | 2.4
Cc1nc2cc(-c3ccccc3)nn2c(C)c1CCC(=O)NCc1ccco1 | -13.7 | 7.3 | 2.9 | 2.1 | 0.7 | nt
COC(=O)c1c(NC(=O)c2ccccc2)sc(Cc2ccccc2)c1C | 68.3* | 3.9 | 12.0* | -2.8 | 0.4 | 5.9
COc1ccc(CCNC(=O)c2ccc(Cl)c(S(=O)(=O)N(C)c3ccccc3)c2)cc1 | 11.1 | 20.8 | 17.0* | 98.1* | 1.3 | 2.9
Cc1ccc(O)c(-c2cc(-c3cccc(Br)c3)n[nH]2)c1 | 93.2 | -0.1 | 11.6* | 31.8 | 0.0 | 3.1
O=C(c1ccco1)n1nc(-c2ccccc2)nc1NCc1ccco1 | -7.0 | 40.5 | 3.0 | 0.2 | -0.7 | nt
N#Cc1c(SCc2ccccc2)nc(N2CCOCC2)c2c1CCCC2 | 29.1 | 27.3 | 15.0* | 4.4 | 2.5 | 3.6
CC(=O)c1cc(-c2ccccc2)n(CCC(=O)NC(C)(C)C)c1C | 1.4 | 0.0 | 0.8 | -2.1 | 0.4 | nt
O=C(NCCSCc1ccccc1)c1ccc(C2SCC(=O)N2Cc2ccccc2)cc1 (stereo not drawn) | 24.4 | 5.5 | 12.1* | 35.9 | 1.8 | 3.1
CC1C(=O)Nc2ccccc2N1C(=O)c1ccccc1 (stereo not drawn) | -10.6 | -1.9 | 3.1 | -1.5 | 0.1 | nt
Oc1cccc(C=NCc2ccccc2)c1O | 16.1 | -1.1 | -1.7 | -5.7 | 0.3 | nt
COc1ccc(Br)cc1C(=O)Nc1ccccc1-c1ccccc1 | 28.6 | 0.2 | 12.0* | 9.9 | 0.3 | 3.4
O=C(CSc1nnc(COc2ccc(Cl)cc2)o1)OC1CCCCC1 | 16.3 | 1.8 | 0.6 | -3.6 | 0.0 | nt
SMILES | WT yeast gro inh | ABCG2 block | RAM inhibit | Lmaj promast | ABCB1 inh | RAM 5-FOA
C=CCn1c(=O)c(C(=O)Nc2ccccc2C(=O)OCC)c(O)c2ccccc21 | -2.1 | 1.2 | 14.5* | 68.0* | 0.1 | 1.6
CC(C)[C@H](NS(=O)(=O)c1ccccc1)C(=O)OCC(=O)Nc1ccccc1Sc1ccccc1 | 44.0 | -1.5 | 14.9* | 16.0 | 1.2 | 5.6
Cc1ccc(/C=C/c2ccc(=O)n(Cc3ccccc3Cl)n2)cc1 | 61.5* | 14.6 | 13.0* | -1.8 | 0.4 | 2.6
COc1cc(NC(=O)CSCc2cnn(-c3ccccc3)c2-n2cccc2)cc(OC)c1 | 30.1 | 36.0 | 19.8* | 14.8 | 1.6 | 2.4
COCCCn1c(SCC(=O)NNC(=O)c2cccc(O)c2)nnc1-c1ccncc1 | -8.4 | 0.1 | -0.1 | -2.0 | -0.1 | nt
CCOP(=O)(OCC)c1nc(-c2cccc3ccccc23)oc1NCc1ccccc1 | -14.8 | 7.4 | 5.7 | -3.7 | 2.1 | nt
O=C(CSc1nnc(C2CCCCC2)n1Cc1ccccc1)NCc1ccco1 | -13.6 | 0.2 | 1.6 | -0.2 | 0.6 | nt
CCC(=O)Nc1ccccc1C(=O)OCc1ccc(C(=O)c2ccccc2)cc1 | 0.5 | 3.8 | 12.2* | 5.0 | 0.6 | 3.5
COc1cccc(/C=C/C(=O)Nc2ccccc2N2CCOCC2)c1 | 14.5 | 0.6 | -1.1 | 11.1 | 1.6 | nt
O=C(CN(C1CCCCC1)S(=O)(=O)c1ccc(Cl)cc1)NCc1ccncc1 | 11.1 | 2.2 | -0.5 | 11.3 | 1.0 | nt
CCN(C(=O)c1cccs1)c1nc(-c2ccc(OC)cc2)cs1 | 39.6 | 5.1 | 7.8 | 1.5 | 1.7 | nt
COc1ccccc1OCC(=O)N(Cc1nc(-c2ccccc2)no1)C1CCCCC1 | 60.9* | 11.3 | 12.9* | 10.2 | 2.6 | 2.5
CCOC(=O)CC(NC(=O)CCc1c(C)nc2ncnn2c1C)c1ccc(C)cc1 (stereo not drawn) | 6.2 | 14.8 | 0.8 | -1.8 | 0.7 | nt
Cc1ccc(S(=O)(=O)N2CCN(C(=O)C3COc4ccccc4O3)CC2)cc1C (stereo not drawn) | -2.3 | 3.9 | 17.1* | 27.6 | 1.7 | 3.4
COc1ccc(CN2CCNC(=O)C2CC(=O)N2CCCCO2)c(OC)c1 (stereo not drawn) | 14.7 | 2.6 | 0.3 | -4.5 | 1.0 | nt
COc1ccc(S(=O)(=O)NCCSCc2cccc(C)c2)cc1Br | 64.9* | -0.2 | 12.4* | -1.5 | 0.0 | 1.4
CC(=O)N1CC2([N+](=O)[O-])CN(C(C)=O)CC([N+](=O)[O-])(C1)C2(C)C | -2.6 | 0.4 | 0.1 | -2.9 | 0.0 | nt
COc1ccc2c(c1)CCc1c(C(=O)NCCc3ccc(OC)c(OC)c3)noc1-2 | -3.4 | 2.9 | 13.6* | -8.8 | 0.4 | 6.5
FC(F)(F)c1cccc(NC(=S)NC(c2ccccc2)c2ccccc2)c1 | 10.5 | 7.5 | 15.6* | 7.8 | 0.8 | 4.3
Cc1nc2ccc(C(=O)OCc3ccccc3Br)cc2nc1C | -1.0 | 12.5 | 8.1 | 1.1 | 1.1 | nt
CCOC(=O)C(C)Sc1nnc(NC(=O)c2ccc3c(c2)OCO3)s1 (stereo not drawn) | 16.0 | 2.5 | 2.7 | -4.8 | 0.9 | nt
O=C(COC(=O)CNS(=O)(=O)c1cccc(Br)c1)Nc1ccccc1Sc1ccccc1 | 1.5 | -3.2 | 15.0* | -6.1 | -0.1 | 1.7

Screening data (PubChem)
